High-throughput results deposited in PubChem by SRMLSC.
HUVEC prolif 384: blocks proliferation of human endothelial cells; HUVEC proliferation, CellTiter-Glo luminescence, 72 h; active compounds read low; viability, % at 10 µM (by protocol); actives 1.1% (n = 86,000);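 active means viability at or below 30%; inactive means viability above 30%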;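 further: 100% = median luminescence of DMSO-only cell control wells on each plate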
H69AR inhibit: blocks growth of human H69AR lung tumor cells; viability, % at 10 µM; H69AR lung tumor viability, ATP luminescence, 72 h; active compounds read low; AID 598; actives 6% (n = 85,000);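 active means viability at or below 40%; inactive means viability above 40%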;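 further: multidrug resistant small cell line overexpressing MRP-1 efflux transporter; 100% = mean luminescence of untreated control wells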
HCT116 bCat-KO: beta-catenin-lacking colon tumor cell growth suppression; actives 1.5% (n = 140,000); viability, % at 10 µM; AID 818; HCT116 beta-catenin knockout viability, CellTiter-Glo, 60 h; active compounds read low;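 active means viability at or under a set limit, the compound median less 4 SD, cut at about 6% in these data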;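 further: 0% = Hyamine 1622 control at 20 µM and 100% = untreated cell control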
HCT116 PTEN-null: suppresses growth of cells with PTEN deletion | actives 1.2% (n = 140,000) | HCT116 PTEN-null viability, CellTiter-Glo, 60 h; active compounds read low | viability, % at 10 µM | AID 827;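 active means viability at or below a set limit, 4 SD under the median of all tested compounds, cut at about 3.7% in these data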;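 further: PTEN knockout HCT116 line with beta catenin targeted HCT116 as companion control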
Fibroblast inh: blocks proliferation of human lung fibroblasts. LL 47 human lung fibroblast viability, ATP luminescence; active compounds read low. viability, % at 10 µM. actives 1.1% (n = 85,000). AID 719;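 active means viability at or below 50% in the single dose screen; inactive means viability above 50%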;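 further: compound exposure lasted 72 h before the ATP readout; 100% = median luminescence of untreated cell-only wells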
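test system = LL 47 human lung fibroblasts | amount = 1,150 fibroblasts seeded per well | medium = 15% FBS in IMEM | times = overnight cell rest, 72 h compound treatment at 37 °C | measured by = CellTiter-Glo luminescence measuring cellular ATP | read-out = viability percentage against median untreated-cell control | benchmarks = cell-only wells, no compound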
* marks the source's active call; other numbers are inactive results; nt = no result shown. The entries come from a sample that favours hits as a whole.

SMILES | HUVEC prolif 384 | H69AR inhibit | HCT116 bCat-KO | HCT116 PTEN-null | Fibroblast inh
Cc1onc(-c2c(F)cccc2Cl)c1C(=O)NC(=S)NC1CCS(=O)(=O)C1 (configuration not stated) | nt | nt | 90.7 | 97.7 | nt
CCOc1ccc(NC(=O)c2ccccc2NC(=O)CN(C)CC(=O)Nc2ccc(C)cc2)cc1 | 67.4 | 37.5* | 89.9 | 94.1 | 86.3
Cn1ncc(N=Cc2ccccc2)c1C(=O)Nc1cccc(Cl)c1 | 61.0 | 37.6* | 59.0 | 61.8 | 77.6
COC(=O)[C@@]1(Cc2ccc(OC)cc2)[C@@H]2[C@@H](CC(=O)[C@H]2CC(=O)C(=O)N(C)C)CN1C(=O)c1ccccc1 | nt | nt | 56.7 | 74.2 | nt
CCS(=O)(=O)N1CCN(c2ccc(Cl)cc2[N+](=O)[O-])CC1 | nt | nt | 90.3 | 90.6 | nt
C=CCNC(=S)N/N=C(\C)c1ccccn1 | 18.9* | 20.5* | 7.0 | 7.3 | 9.2*
O=C(Cn1nc(Cl)nc1Cl)c1ccc2c(c1)OCCO2 | 82.7 | 38.4* | 79.7 | 95.1 | 95.8
COc1ccc(OC)c(Nc2nc(-c3sc(NC(=O)C(C)(C)C)nc3C)cs2)c1 | nt | nt | 82.2 | 61.9 | nt
COc1ccc(Cn2c(SCc3ccc(C)cc3)nc3cc(OC)c(OC)cc3c2=N)cc1Cl | nt | nt | 1.2* | 1.2* | nt
O=C(Nc1ccc2oc(-c3ccccc3)nc2c1)c1ccncc1 | 114.9 | 94.9 | 77.7 | 82.0 | 100.7
Cc1ccc(S(=O)(=O)c2nc(-c3ccc(F)cc3)oc2SCC(=O)NCC2CCCO2)cc1 (configuration not stated) | 71.4 | 28.5* | 37.8 | 25.2 | 62.4
CCC(C)n1c(SCc2ccc([N+](=O)[O-])cc2)nc2ccsc2c1=O (configuration not stated) | nt | nt | 54.0 | 47.4 | nt
COc1ccc(C2c3c(oc4ccccc4c3=O)C(=O)N2c2ccccn2)cc1OC (configuration not stated) | 91.6 | 25.9* | nt | nt | 92.4
CCCn1c(N)c(C(=O)CSc2nc3ccccc3n2CCC#N)c(=O)n(C)c1=O | 74.2 | 87.6 | 98.4 | 99.9 | 93.0
Cc1onc(-c2ccccc2)c1C(=O)Nc1sc2c(c1C#N)CCC2 | 67.8 | 16.1* | 35.6 | 25.8 | 75.9
COc1ccc2cc(CN(CC3COCCO3)S(=O)(=O)c3ccc(Cl)cc3)c(=O)[nH]c2c1 (configuration not stated) | 101.8 | 13.3* | 20.3 | 27.0 | 107.5
CCCN1C/C(=C/c2ccc3c(c2)OCO3)C(=O)/C(=C/c2ccc3c(c2)OCO3)C1 | nt | nt | 2.0* | 2.2* | nt
Cc1cc(C)n(-c2nc(Nc3ccccc3C)nc(-n3nc(C)cc3C)n2)n1 | 74.1 | 54.1 | 88.4 | 80.8 | 23.4*
COC(=O)C(NC(=O)c1ccccc1)(Nc1cc(C)cc(C)n1)C(F)(F)F (configuration not stated) | 96.6 | 100.3 | 84.8 | 110.0 | 95.1
COc1ccc(CNCCC(c2ccc(OC(C)C)cc2)C(C)C)cc1OC (configuration not stated) | nt | nt | 1.2* | 1.3* | nt
Cc1cccn2c(=O)c3cc(C(=O)N4CCc5ccccc54)n(C)c3nc12 | 60.0 | 25.3* | nt | nt | 91.0
COCC(C)NC(=O)NC1(C(F)(F)F)Oc2ccc(Cl)cc2O1 (configuration not stated) | 51.8 | 22.8* | 29.1 | 34.0 | 64.6
CCOC(=O)N1CCC(n2c(=S)[nH]c3cc(OC)c(OC)cc3c2=O)CC1 | 97.6 | 33.8* | 94.8 | 94.2 | 103.7
Cc1nn(-c2ccc(F)cc2)c(C)c1NS(=O)(=O)c1ccc(Cl)cc1 | 29.7* | 75.0 | 80.3 | 83.9 | 87.5
Cc1ccccc1C(=O)Nc1ccc(N2CCOCC2)nc1 | nt | nt | 103.2 | 110.6 | nt
SMILES | HUVEC prolif 384 | H69AR inhibit | HCT116 bCat-KO | HCT116 PTEN-null | Fibroblast inh
CCNc1nc(NC(C)C)nc(N(C#N)CCOc2ccc(Cl)cc2Cl)n1 | 75.7 | 21.6* | 55.3 | 64.3 | 92.9
Cn1cc(Cl)c(C(=O)N2CCN(c3ncccn3)CC2)n1 | nt | nt | 94.1 | 94.4 | nt
O=c1cc(-c2ccccc2)[nH]c2nc3ccccc3n12 | 52.7 | 13.7* | 20.9 | 16.6 | 66.2
CCCOc1ccccc1C1CC(=O)NC2=C1C(=O)CCC2 (configuration not stated) | 66.2 | 85.6 | 18.8 | 19.1 | 66.0
CCN1CCCC1CNC(=O)c1cc2c(-c3ccc(Cl)cc3)nn(C)c2s1 (configuration not stated) | 1.7* | 2.1* | 3.2* | 5.9 | 10.8*
O=c1[nH]c(CN2CCc3ccccc3C2)nc2ccccc12 | 81.4 | 86.2 | 91.7 | 110.4 | 82.8
O=C(Nc1cccc(Oc2ccc3c(c2)C(=O)NC3=O)c1)c1cccs1 | nt | nt | 91.5 | 93.7 | nt
